How the values were obtained:
Assay type in all cases: functional
NCI-H460 = assay: Anticancer activity against Homo sapiens (human) NCI-H460 cells by SRB assay
How it was run: (§1)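 Five-dose NCI 60-cell-line panel testing at tenfold dilutions from 10−4 to 10−8 M, with growth read by sulforhodamine B protein staining. For each cell line: GI50 is the molar concentration giving half growth inhibition; TGI is total growth inhibition (cytostatic); LC50 is the molar concentration killing 50% of the initial cells (cytotoxic).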

HT-29 = assay: Anticancer activity against Homo sapiens (human) HT-29 cells assessed as cell growth at 10 uM by SRB assay; settings: read-out: Activity
How it was run: (§2)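 NCI 60-cell human tumour panel (nine cancer types) screened at one concentration, 10−5 M. Cell growth estimated by sulforhodamine B protein staining and reported as percent growth of treated cells relative to untreated controls.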

HCT-15 = assay: Anticancer activity against Homo sapiens (human) HCT15 cells assessed as cell growth at 10 uM by SRB assay; settings: read-out: Activity; how it was run: as §2
HCT-116 = assay: Anticancer activity against Homo sapiens (human) HCT116 cells assessed as cell growth at 10 uM by SRB assay; settings: read-out: Activity; how it was run: as §2
COLO 205 = assay: Anticancer activity against Homo sapiens (human) COLO205 cells assessed as cell growth at 10 uM by SRB assay; settings: read-out: Activity; how it was run: as §2
HCC 2998 = assay: Anticancer activity against Homo sapiens (human) HCC2998 cells assessed as cell growth at 10 uM by SRB assay; settings: read-out: Activity; how it was run: as §2
NCI-H23 = assay: Anticancer activity against Homo sapiens (human) NCI-H23 cells assessed as cell growth at 10 uM by SRB assay; settings: read-out: Activity
How it was run: (§3)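 Single-dose screen in the NCI 60-human-tumour-cell-line panel (nine cancer types) at 10−5 M. Cell growth was estimated by sulforhodamine B protein staining and reported as percent growth of treated cells relative to untreated controls.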

HOP-92 = assay: Anticancer activity against Homo sapiens (human) HOP92 cells assessed as cell growth at 10 uM by SRB assay; settings: read-out: Activity; how it was run: as §2
A549 [1] = assay: Anticancer activity against Homo sapiens (human) A549/ATCC cells by SRB assay
How it was run: (§4)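 NCI 60-line panel, five tenfold dilutions from 10−4 to 10−8 M, growth read by sulforhodamine B staining against untreated controls. From the dose–response per line: GI50 (molar concentration giving half growth inhibition), TGI (molar concentration giving total growth inhibition, cytostatic) and LC50 (molar concentration killing 50% of initial cells, cytotoxic).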

[2] = Anticancer activity against Homo sapiens (human) RPMI8266 cells by SRB assay; how it was run: as §1
K562 = assay: Anticancer activity against Homo sapiens (human) K562 cells by SRB assay; how it was run: as §4
A549 [3] = assay: Anticancer activity against Homo sapiens (human) A549/ATCC cells assessed as cell growth at 10 uM by SRB assay; settings: read-out: Activity; how it was run: as §2
HL-60(TB) = assay: Anticancer activity against Homo sapiens (human) HL-60(TB) cells assessed as cell growth at 10 uM by SRB assay; settings: read-out: Activity
How it was run: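 NCI 60-cell-line human tumour panel screen at a single 10−5 M concentration. Cell growth was estimated by sulforhodamine B protein staining. Results are given as percent growth of treated cells relative to untreated controls.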

OVCAR-5 = assay: Anticancer activity against Homo sapiens (human) OVCAR5 cells by SRB assay; settings: read-out: pTGI (converted); how it was run: as §1
OVCAR-3 [4] = assay: Anticancer activity against Homo sapiens (human) OVCAR3 cells by SRB assay; how it was run: as §1
SK-MEL-28 = assay: Anticancer activity against Homo sapiens (human) SK-MEL-28 cells by SRB assay; how it was run: as §1
MDA-MB-435 = assay: Anticancer activity against Homo sapiens (human) MDA-MB-435 cells by SRB assay; how it was run: as §1
LOX IMVI = assay: Anticancer activity against Homo sapiens (human) LOXIMVI cells by SRB assay; how it was run: as §4
SNB-19 = assay: Anticancer activity against Homo sapiens (human) SNB19 cells by SRB assay; how it was run: as §1
786-0 = assay: Anticancer activity against Homo sapiens (human) 786-0 cells assessed as cell growth at 10 uM by SRB assay; settings: read-out: Activity; how it was run: as §2
OVCAR-3 [5] = assay: Anticancer activity against Homo sapiens (human) OVCAR3 cells assessed as cell growth at 10 uM by SRB assay; settings: read-out: Activity; how it was run: as §3
UACC-62 = assay: Anticancer activity against Homo sapiens (human) UACC62 cells assessed as cell growth at 10 uM by SRB assay; settings: read-out: Activity
How it was run: (§5)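 NCI 60-cell human tumour panel (leukemia, melanoma, lung, colon, CNS, breast, ovarian, prostate, renal lines) given a single 10−5 M dose. Growth is expressed as percent growth of treated cells relative to untreated controls, with cell growth/viability estimated by sulforhodamine B protein staining.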

UACC-257 = assay: Anticancer activity against Homo sapiens (human) UACC257 cells assessed as cell growth at 10 uM by SRB assay; settings: read-out: Activity; how it was run: as §5
SK-MEL-2 = assay: Anticancer activity against Homo sapiens (human) SK-MEL-2 cells assessed as cell growth at 10 uM by SRB assay; settings: read-out: Activity; how it was run: as §3
SNB-75 = assay: Anticancer activity against Homo sapiens (human) SNB75 cells assessed as cell growth at 10 uM by SRB assay; settings: read-out: Activity; how it was run: as §3
KM12 = assay: Anticancer activity against Homo sapiens (human) KM12 cells assessed as cell growth at 10 uM by SRB assay; settings: read-out: Activity; how it was run: as §2
SW-620 = assay: Anticancer activity against Homo sapiens (human) SW620 cells assessed as cell growth at 10 uM by SRB assay; settings: read-out: Activity; how it was run: as §5
UO-31 [6] = assay: Anticancer activity against Homo sapiens (human) UO31 cells by SRB assay
How it was run: (§6)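 NCI five-dose follow-up on the 60-line human tumour panel at tenfold dilutions from 10−4 to 10−8 M, with growth read by sulforhodamine B protein assay against untreated controls. For each cell line, GI50 (half growth inhibition), TGI (total growth inhibition) and LC50 (50% death of initial cells) are calculated as molar concentrations.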

TK-10 [7] = assay: Anticancer activity against Homo sapiens (human) TK10 cells by SRB assay; how it was run: as §6
Hs-578T = assay: Anticancer activity against Homo sapiens (human) Hs 578T cells assessed as cell growth at 10 uM by SRB assay; settings: read-out: Activity; how it was run: as §2
MCF7 = assay: Anticancer activity against Homo sapiens (human) MCF7 cells assessed as cell growth at 10 uM by SRB assay; settings: read-out: Activity; how it was run: as §2
RXF 393 = assay: Anticancer activity against Homo sapiens (human) RXF393 cells assessed as cell growth at 10 uM by SRB assay; settings: read-out: Activity; how it was run: as §3
UO-31 [8] = assay: Anticancer activity against Homo sapiens (human) UO31 cells assessed as cell growth at 10 uM by SRB assay; settings: read-out: Activity; how it was run: as §5
TK-10 [9] = assay: Anticancer activity against Homo sapiens (human) TK10 cells assessed as cell growth at 10 uM by SRB assay; settings: read-out: Activity; how it was run: as §5
SN12C = assay: Anticancer activity against Homo sapiens (human) SN12C cells assessed as cell growth at 10 uM by SRB assay; settings: read-out: Activity; how it was run: as §3
ACHN = assay: Anticancer activity against Homo sapiens (human) ACHN cells assessed as cell growth at 10 uM by SRB assay; settings: read-out: Activity; how it was run: as §2

With O=c1sc2c(Cl)nc(-c3ccccc3)nc2n1-c1ccccc1 the GI50 (NCI-H460) was 25.1 µM, the growth at 10 µM (HT-29) was 10% and the growth at 10 µM (HCT-15) was 28%. The growth at 10 µM (HCT-116) was -53%, the growth at 10 µM (COLO 205) was 52% and the growth at 10 µM (HCC 2998) was 90%. It also gave a growth at 10 µM (NCI-H23) of 20%, a growth at 10 µM (HOP-92) of 24% and a GI50 (A549 [1]) of 43.7 µM. The GI50 [2] was 44.7 µM, the GI50 (K562) was 4.07 µM and the growth at 10 µM (A549 [3]) was 87%. For the same molecule, the growth at 10 µM (HL-60(TB)) was 38%, the TGI (OVCAR-5) was 45.7 µM and the GI50 (OVCAR-3 [4]) was 1.78 µM. The TGI (OVCAR-3 [4]; read-out: pTGI (converted)) was 79.4 µM, the GI50 (SK-MEL-28) was 3.39 µM and the LC50 (SK-MEL-28) was 69.2 µM. The TGI (SK-MEL-28; read-out: pTGI (converted)) was 13.2 µM, the GI50 (MDA-MB-435) was 4.9 µM and the TGI (MDA-MB-435; read-out: pTGI (converted)) was 45.7 µM. The GI50 (LOX IMVI) was 2.04 µM, the CC50 (LOX IMVI; read-out: pLC50 (the source's name) (converted)) was 18.2 µM and the TGI (LOX IMVI; read-out: pTGI (converted)) was 4.79 µM. It also gave a GI50 (SNB-19) of 41.7 µM, a growth at 10 µM (786-0) of 41% and a growth at 10 µM (OVCAR-3 [5]) of -41%. It also gave a growth at 10 µM (UACC-62) of 62%, a growth at 10 µM (UACC-257) of 48% and a growth at 10 µM (SK-MEL-2) of 48%. The growth at 10 µM (SNB-75) was 12%, the growth at 10 µM (KM12) was 81% and the growth at 10 µM (SW-620) was -4%. For the same molecule, the GI50 (UO-31 [6]) was 1.32 µM, the TGI (UO-31 [6]; read-out: pTGI (converted)) was 2.88 µM and the GI50 (TK-10 [7]) was 10.5 µM. It also gave a growth at 10 µM (Hs-578T) of 12%, a growth at 10 µM (MCF7) of 77% and a growth at 10 µM (RXF 393) of -4%. For the same molecule, the growth at 10 µM (UO-31 [8]) was -79%, the growth at 10 µM (TK-10 [9]) was 51% and the growth at 10 µM (SN12C) was 43%. The growth at 10 µM (ACHN) was 42%.

Source: ChEMBL document CHEMBL3045605, “Synthesis and anticancer evaluation of novel 3,5-diaryl-thiazolo[4,5-d]pyrimidin-2-one derivatives” (2013)
